Measured values as given in ChEMBL document CHEMBL4000219, “Synthesis and biological evaluation of naphthoquinone-coumarin conjugates as topoisomerase II inhibitors” (Bioorg Med Chem Lett, 2017).
The source made the active and inactive calls. The rule behind the calls is not given here.

Tests used:
[1] = target: T1, DNA topoisomerase 2-alpha (Homo sapiens, UniProt P11388); assay: Inhibition of human topoisomerase-2 alpha expressed in baculovirus infected insect cells assessed as reduction in enzyme-meditaed supercoiled pRYG DNA substrate relaxation at 100 uM in presence of buffer containing DTT after 30 mins by agarose gel electrophoresis method
T1 sequence (P11388 whole entry): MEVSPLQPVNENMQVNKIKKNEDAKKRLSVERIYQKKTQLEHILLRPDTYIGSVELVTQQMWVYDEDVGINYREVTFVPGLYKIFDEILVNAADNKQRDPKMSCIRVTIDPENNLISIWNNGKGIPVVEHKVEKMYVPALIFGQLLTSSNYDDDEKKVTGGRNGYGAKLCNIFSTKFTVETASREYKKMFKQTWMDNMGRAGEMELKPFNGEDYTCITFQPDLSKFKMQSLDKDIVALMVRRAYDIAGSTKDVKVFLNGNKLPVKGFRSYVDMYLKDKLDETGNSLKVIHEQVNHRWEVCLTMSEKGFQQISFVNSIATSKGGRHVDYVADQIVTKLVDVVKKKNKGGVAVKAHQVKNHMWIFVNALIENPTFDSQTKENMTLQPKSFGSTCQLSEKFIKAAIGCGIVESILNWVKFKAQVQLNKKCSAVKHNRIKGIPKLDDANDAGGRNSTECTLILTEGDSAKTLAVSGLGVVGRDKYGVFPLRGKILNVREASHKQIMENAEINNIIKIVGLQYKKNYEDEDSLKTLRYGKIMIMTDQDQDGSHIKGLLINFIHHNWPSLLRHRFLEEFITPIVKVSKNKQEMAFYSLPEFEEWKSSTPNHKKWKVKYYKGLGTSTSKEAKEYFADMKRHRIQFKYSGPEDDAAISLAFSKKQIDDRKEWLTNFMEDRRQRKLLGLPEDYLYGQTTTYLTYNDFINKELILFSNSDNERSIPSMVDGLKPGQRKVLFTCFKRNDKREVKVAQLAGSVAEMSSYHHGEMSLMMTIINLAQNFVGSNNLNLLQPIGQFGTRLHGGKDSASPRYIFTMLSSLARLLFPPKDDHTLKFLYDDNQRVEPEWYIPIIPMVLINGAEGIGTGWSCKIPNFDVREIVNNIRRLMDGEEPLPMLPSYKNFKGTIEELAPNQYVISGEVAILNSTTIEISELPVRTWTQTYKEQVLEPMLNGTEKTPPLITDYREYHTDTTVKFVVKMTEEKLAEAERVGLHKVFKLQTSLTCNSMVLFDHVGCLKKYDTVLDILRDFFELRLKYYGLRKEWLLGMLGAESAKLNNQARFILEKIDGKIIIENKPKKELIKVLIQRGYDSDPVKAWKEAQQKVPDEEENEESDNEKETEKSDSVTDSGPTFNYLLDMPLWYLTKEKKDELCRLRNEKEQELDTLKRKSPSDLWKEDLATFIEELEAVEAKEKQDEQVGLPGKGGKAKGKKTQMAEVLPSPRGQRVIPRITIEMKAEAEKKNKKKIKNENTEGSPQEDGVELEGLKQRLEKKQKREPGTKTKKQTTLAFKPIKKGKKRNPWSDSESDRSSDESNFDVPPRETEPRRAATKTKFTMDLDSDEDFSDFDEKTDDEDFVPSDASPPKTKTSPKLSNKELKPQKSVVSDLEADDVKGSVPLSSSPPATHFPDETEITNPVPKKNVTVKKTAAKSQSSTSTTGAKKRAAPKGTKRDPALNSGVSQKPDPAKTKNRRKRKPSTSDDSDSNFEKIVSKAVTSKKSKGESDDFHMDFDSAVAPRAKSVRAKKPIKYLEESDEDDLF
Summary of the method: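 2U hTopoII on covalently closed negatively supercoiled pRYG plasmid, in 1% (v/v) DMSO. Commercial reaction buffer containing DTT. Etoposide, ICRF-187 and merbarone as controls. Agarose gel run without ethidium bromide separates supercoiled forms from relaxed topoisomers.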

[2] = target: T1, DNA topoisomerase 2-alpha; assay: Inhibition of human topoisomerase-2 alpha expressed in baculovirus infected insect cells assessed as reduction in enzyme-meditaed supercoiled pRYG DNA substrate relaxation at 100 uM in presence of buffer containing 2-mercaptoethanol after 30 mins by agarose gel electrophoresis method
Summary of the method: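 2U hTopoII on covalently closed negatively supercoiled pRYG plasmid, in 1% (v/v) DMSO. Home-made reaction buffer with 2-mercaptoethanol as reducing agent. Etoposide, ICRF-187 and merbarone as controls. Agarose gel run without ethidium bromide separates supercoiled substrate from relaxed topoisomers.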

[3] = target: T1, DNA topoisomerase 2-alpha; assay: Poison activity at human topoisomerase-2 alpha expressed in baculovirus infected insect cells assessed as stabilization of cleavage complex at 100 uM using pRYG DNA as substrate after 10 mins by ethidium bromide staining based agarose gel electrophoresis method
Summary of the method: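 Cleavage assay: 10U hTopoII on negatively supercoiled pRYG plasmid, in 1% (v/v) DMSO. Etoposide as positive control. Agarose gel run in the presence of ethidium bromide separates supercoiled substrate from linearized plasmid intermediate.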

[4] = target: T1, DNA topoisomerase 2-alpha; assay: Inhibition of human topoisomerase-2 alpha expressed in baculovirus infected insect cells assessed as reduction in enzyme-meditaed supercoiled pRYG DNA substrate relaxation in presence of buffer containing DTT after 30 mins by agarose gel electrophoresis method
Summary of the method: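 hTopoII relaxation of supercoiled pRYG plasmid in commercial DTT-containing reaction buffer, with compounds at 10, 30 and 100. Gel bands quantified as percent inhibition. Three independent assays, mean + SEM.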

[5] = target: T1, DNA topoisomerase 2-alpha; assay: (§1) Inhibition of human topoisomerase-2 alpha ATPase activity expressed in baculovirus infected insect cells assessed as disappearance of NADH at 10 uM using pBR322 DNA as substrate preincubated for 10 mins followed by ATP addition measured up to 35 mins by spectrophotometric based pyruvate kinase/lactate dehydrogenase coupled enzyme assay relative to control
Summary of the method: (§2)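 hTopoII ATPase measured in an ATPase/pyruvate kinase/lactate dehydrogenase linked assay as decline of NADH absorbance at 340 nm. Activity expressed as percent of 1% DMSO control.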

[6] = target: T1, DNA topoisomerase 2-alpha; assay: as §1, with “at 30” for “at 10”; summary of the method: as §2
[7] = target: T1, DNA topoisomerase 2-alpha; assay: as §1, with “at 100” for “at 10”; summary of the method: as §2
[8] = system: Escherichia coli; assay: Inhibition of Escherichia coli DNA gyrase assessed as reduction in enzyme-mediated supercoiling activity at 100 uM using ladder of partially relaxed pBlueScript 2 KS+ DNA as substrate after 1 hr by agarose gel electrophoresis method
Summary of the method: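 2.5U E. coli DNA gyrase acting on a ladder of partially relaxed forms as substrate, in 1% (v/v) DMSO. Agarose gel run without ethidium bromide separates the relaxed ladder from monomeric supercoiled product.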

[9] = system: Escherichia coli; assay: Inhibition of Escherichia coli DNA topisomerase-1 assessed as reduction in enzyme-mediated relaxation of supercoiled pBlueScript 2 KS+ DNA substrate at 100 uM after 1 hr by agarose gel electrophoresis method
Summary of the method: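 2.5U E. coli TopoI acting on supercoiled monomer substrate, in 1% (v/v) DMSO. Chloroquine and etoposide as controls. Agarose gel run without ethidium bromide separates supercoiled substrate from relaxed products.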

[10] = system: Escherichia coli; assay: Inhibition of Escherichia coli DNA topisomerase-1 assessed as reduction in enzyme-mediated unwinding activity at 100 uM using ladder of partially relaxed pBlueScript 2 KS+ DNA as substrate after 1 hr by agarose gel electrophoresis method
Summary of the method: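 E. coli TopoI unwinding assay for intercalation: a ladder of partially relaxed forms as substrate, in 1% (v/v) DMSO. Chloroquine as control. Agarose gel run without ethidium bromide separates the ladder from relaxed products.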

Row | Structure (SMILES) | inhibition [1] | inhibition [2] | Activity [3] | IC50 [4] [µM] | inhibition [5] [%] | inhibition [6] [%] | inhibition [7] [%] | inhibition [8] | inhibition [9] | inhibition [10]
1 | COc1cc([C@@H]2c3cc4c(cc3[C@@H](O[C@@H]3O[C@@H]5CO[C@@H](C)O[C@H]5[C@H](O)[C@H]3O)[C@H]3COC(=O)[C@H]23)OCO4)cc(OC)c1O | Active | inactive | Active |  |  |  |  |  |  | 
2 | O=C1C(O)=C(C(c2ccc(F)cc2)c2c(O)c3ccccc3oc2=O)C(=O)c2ccccc21 (centres undefined) | Active | Active | inactive | 10 to 30 | 67 | 90 | 94 | inactive | inactive | inactive
3 | O=C1C(O)=C(C(c2ccc(Cl)cc2)c2c(O)c3ccccc3oc2=O)C(=O)c2ccccc21 (centres undefined) | Active | Active | inactive | 10 to 30 | 61 | 78 | 94 | inactive | inactive | inactive
4 | C[C@@H](CN1CC(=O)NC(=O)C1)N1CC(=O)NC(=O)C1 | Active | inactive |  |  |  |  |  |  |  | 
5 | O=C1C(O)=C(C(c2ccc3c(c2)OCO3)c2c(O)c3ccccc3oc2=O)C(=O)c2ccccc21 (centres undefined) | Active | Active | inactive | 10 to 30 | 43 | 67 | 94 | inactive | inactive | inactive
6 | O=C1C(O)=C(C(c2ccccc2)c2c(O)c3ccccc3oc2=O)C(=O)c2ccccc21 (centres undefined) | Active | Active | inactive | 10 to 30 | 69 | 87 | 94 | inactive | inactive | inactive
7 | O=C(O)c1cn(C2CC2)c2cc(N3CCNCC3)c(F)cc2c1=O |  |  |  |  |  |  |  | Active |  | 
8 | CCN(CC)CCCC(C)Nc1ccnc2cc(Cl)ccc12 (centres undefined) |  |  |  |  |  |  |  |  | Active | 
9 | O=C1C(O)=C(C(c2ccc([N+](=O)[O-])cc2)c2c(O)c3ccccc3oc2=O)C(=O)c2ccccc21 (centres undefined) | Active | Active | inactive | 10 to 30 | 34 | 39 | 61 | inactive | inactive | inactive
10 | O=C1NC(=S)NC(=O)C1C(=O)Nc1ccccc1 | Active | inactive |  |  |  |  |  |  |  | 
11 | O=C1C(O)=C(C(c2ccc(Br)cc2)c2c(O)c3ccccc3oc2=O)C(=O)c2ccccc21 (centres undefined) | Active | Active | inactive | 10 to 30 | 40 | 57 | 96 | inactive | inactive | inactive
12 | O=C1C(O)=C(C(c2ccccc2F)c2c(O)c3ccccc3oc2=O)C(=O)c2ccccc21 (centres undefined) | Active | Active | inactive | 10 to 30 | 24 | 30 | 82 | inactive | inactive | inactive
